ChEMBL document CHEMBL1141756, “3-Nitropropionic acid (3-NPA), a potent antimycobacterial agent from endophytic fungi: is 3-NPA in some plants produced by endophytes?” (J Nat Prod, 2005)
Converted amounts (≈) assume the structure as drawn. Structures can show the parent of a compound that is named as a salt. The source made the active and inactive calls. The rule behind the calls is not given here.

Assays:
[1] = system: Mycobacterium tuberculosis; experiment: Antimycobacterial activity against Mycobacterium tuberculosis H37Ra by microplate alamar blue assay; type: functional
Procedure, shortened: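 MABA against M. tuberculosis H37Ra grown in Middlebrook 7H9 broth; MIC read. Isoniazid and kanamycin sulfate run as reference drugs in the same experiment as samples.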

[2] = system: NCI-H187; experiment: Cytotoxicity against human NCI-H187 cells at 167.9 uM; type: functional, cell-based
Procedure, shortened: (§1)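 BC, KB and NCI-H187 cells tested at 167.9 µM using the Skehan colorimetric cytotoxicity method; ellipticine reference.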

[3] = system: Vero; experiment: Cytotoxicity against african green monkey Vero cells at 419.8 uM; type: functional, cell-based; details: Chlorocebus sabaeus
Procedure, shortened: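 Vero cells tested at 419.8 µM using the Skehan colorimetric cytotoxicity method; ellipticine reference.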

[4] = system: BC; experiment: Cytotoxicity against human BC cells at 167.9 uM; type: functional, cell-based; procedure, shortened: as §1
[5] = system: KB; experiment: Cytotoxicity against human KB cells at 167.9 uM; type: functional, cell-based; procedure, shortened: as §1
[6] = system: KB; experiment: Cytotoxicity against human KB cells; type: functional, cell-based
Procedure, shortened: (§2)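 Colorimetric cytotoxicity method (Skehan) on Vero, KB, NCI-H187 (small-cell lung cancer) and BC (breast cancer) cells; IC50 derived; ellipticine as reference compound.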

[7] = Cytotoxicity against human BC cells; type: functional, cell-based; procedure, shortened: as §2
[8] = system: Vero; experiment: Cytotoxicity against african green monkey Vero cells; type: functional, cell-based; details: Chlorocebus sabaeus; procedure, shortened: as §2
[9] = system: NCI-H187; experiment: Cytotoxicity against human NCI-H187 cells; type: functional, cell-based; procedure, shortened: as §2

## O=C(O)CC[N+](=O)[O-]
[1]
  MIC: 3.3 µM (≈ 0.393 µg/mL)
[2]
  Activity: inactive
[3]
  Activity: inactive
[4]
  Activity: inactive
[5]
  Activity: inactive

## Cc1c2ccncc2c(C)c2c1[nH]c1ccccc12 [ELLIPTECINE]
[6]
  IC50: 0.8 µM
[7]
  IC50: 0.8 µM
[8]
  IC50: 0.8 µM
[9]
  IC50: 0.8 µM

## NNC(=O)c1ccncc1 [ISONIAZID]
[1]
  MIC: 0.29 µM (≈ 0.0398 µg/mL)

## NC[C@H]1O[C@H](O[C@H]2[C@H](O)[C@@H](O[C@H]3O[C@H](CO)[C@@H](O)[C@H](N)[C@H]3O)[C@H](N)C[C@@H]2N)[C@H](O)[C@@H](O)[C@@H]1O [KANAMYCIN SULFATE]
[1]
  MIC: 3.4 µM
